Results taken from ChEMBL document CHEMBL1155468, “Syntheses and evaluation of anticonvulsant profile and teratogenicity of novel amide derivatives of branched aliphatic carboxylic acids with 4-aminobenzensulfonamide” (J Med Chem, 2010).
Activity calls are given as the source filed them. The rule behind the calls is not given here.

Key:
Mus musculus [1] = assay: Teratogenic effect in SWV mouse assessed as live fetuses at 316 mg/kg, ip administered on morning of day 8 of gestation; type: toxicity, organism-based; design: dose 316 mg/kg, route intraperitoneal; settings: in vivo
Method in brief: (§1)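 SWV inbred mice: two-month-old nulligravid females mated overnight with males and checked for vaginal plugs next morning; gestation onset taken as 10 p.m. the previous night. On gestation day 8.5 each dam got one ip injection, 0.55–2.7 mmol/kg, in 25% aqueous Cremophor EL (vehicle controls dosed alike), 10 μL/g body weight. Litters and implants tallied; resorptions and live fetuses reported as counts with percentages.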

Mus musculus [2] = assay: Anticonvulsant activity in CF1 albino mouse assessed as inhibition of maximal electroshock-induced seizures at 30 mg/kg, ip after 0.5 hrs; type: functional, organism-based; design: dose 30 mg/kg
Method in brief: (§2)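 Test compounds suspended in 0.5% methylcellulose and given ip to adult male CF no. 1 albino mice (18-25 g) at 0.01 mL/g body weight before maximal electroshock challenge.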

Mus musculus [3] = assay: Neurotoxicity in CF1 albino mouse assessed as motor impairment at 30 mg/kg, ip after 0.5 hrs; type: toxicity, organism-based; design: dose 30 mg/kg, route intraperitoneal; settings: in vivo
Mus musculus [4] = assay: Teratogenic effect in SWV mouse assessed as resorptions at 522 mg/kg, ip administered on morning of day 8 of gestation; type: toxicity, organism-based; design: dose 522 mg/kg, route intraperitoneal; settings: in vivo; method in brief: as §1
Mus musculus [5] = assay: Teratogenic effect in SWV mouse assessed as resorptions at 316 mg/kg, ip administered on morning of day 8 of gestation; type: toxicity, organism-based; design: dose 316 mg/kg, route intraperitoneal; settings: in vivo; method in brief: as §1
Mus musculus [6] = assay: Anticonvulsant activity in CF1 albino mouse assessed as inhibition of subcutaneous pentylenetetrazole-induced seizures at 100 mg/kg, ip after 0.5 hrs; type: functional, organism-based; design: dose 100 mg/kg
Method in brief: (§3)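 Adult male CF no. 1 albino mice (18-25 g) dosed ip with compound suspended in 0.5% methylcellulose (0.01 mL/g). Convulsant: pentylenetetrazol dissolved in 0.9% saline as a 0.85% solution for mice, given subcutaneously.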

Mus musculus [7] = assay: Teratogenic effect in SWV mouse assessed as dead fetuses at 522 mg/kg, ip administered on morning of day 8 of gestation; type: toxicity, organism-based; design: dose 522 mg/kg, route intraperitoneal; settings: in vivo
Method in brief: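 Inbred SWV mice, which are susceptible to VPA-induced neural tube defects. Two-month-old nulligravid females were mated overnight and checked for vaginal plugs next morning; gestation onset was taken as 10 p.m. the prior night. On gestation day 8.5, each dam received a single ip dose (range 0.55-2.7 mmol/kg) in 25% aqueous Cremophor EL at 10 μL/g. Dead fetuses were counted per implants.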

Mus musculus [8] = assay: Anticonvulsant activity in CF1 albino mouse assessed as inhibition of subcutaneous pentylenetetrazole-induced seizures at 30 mg/kg, ip after 0.5 hrs; type: functional, organism-based; design: dose 30 mg/kg; method in brief: as §3
Mus musculus [9] = assay: Anticonvulsant activity in CF1 albino mouse assessed as inhibition of subcutaneous pentylenetetrazole-induced seizures at 100 mg/kg, ip after 4 hrs; type: functional, organism-based; design: dose 100 mg/kg; method in brief: as §3
Mus musculus [10] = assay: Teratogenic effect in SWV mouse assessed as live fetuses at 522 mg/kg, ip administered on morning of day 8 of gestation; type: toxicity, organism-based; design: dose 522 mg/kg, route intraperitoneal; settings: in vivo; method in brief: as §1
Mus musculus [11] = assay: Anticonvulsant activity in CF1 albino mouse assessed as inhibition of maximal electroshock-induced seizures at 100 mg/kg, ip after 0.5 hrs; type: functional, organism-based; design: dose 100 mg/kg; method in brief: as §2
Mus musculus [12] = assay: Neurotoxicity in CF1 albino mouse assessed as motor impairment at 100 mg/kg, ip after 4 hrs; type: toxicity, organism-based; design: dose 100 mg/kg, route intraperitoneal; settings: in vivo
Rattus norvegicus [13] = assay: Anticonvulsant activity in Sprague-Dawley rat assessed as inhibition of maximal electroshock-induced seizures at 30 mg/kg, po after 30 mins
Mus musculus [14] = assay: Anticonvulsant activity in CF1 albino mouse assessed as inhibition of subcutaneous pentylenetetrazole-induced seizures at 300 mg/kg, ip after 4 hrs; type: functional, organism-based; design: dose 300 mg/kg; method in brief: as §3
Rattus norvegicus [15] = assay: Anticonvulsant activity in Sprague-Dawley rat assessed as inhibition of maximal electroshock-induced seizures at 30 mg/kg, po after 1 hr
Rattus norvegicus [16] = assay: Anticonvulsant activity in Sprague-Dawley rat assessed as inhibition of maximal electroshock-induced seizures at 30 mg/kg, po after 15 mins
Mus musculus [17] = assay: Neurotoxicity in CF1 albino mouse assessed as motor impairment at 30 mg/kg, ip after 4 hrs; type: toxicity, organism-based; design: dose 30 mg/kg, route intraperitoneal; settings: in vivo
Mus musculus [18] = assay: Anticonvulsant activity in CF1 albino mouse assessed as inhibition of maximal electroshock-induced seizures at 100 mg/kg, ip after 4 hrs; type: functional, organism-based; design: dose 100 mg/kg; method in brief: as §2
Rattus norvegicus [19] = assay: Anticonvulsant activity in Sprague-Dawley rat assessed as inhibition of maximal electroshock-induced seizures at 30 mg/kg, po after 4 hrs
Mus musculus [20] = assay: Neurotoxicity in CF1 albino mouse assessed as motor impairment at 100 mg/kg, ip after 0.5 hrs; type: toxicity, organism-based; design: dose 100 mg/kg, route intraperitoneal; settings: in vivo
Mus musculus [21] = assay: Teratogenic effect in SWV mouse assessed as live fetuses at 783 mg/kg, ip administered on morning of day 8 of gestation; type: toxicity, organism-based; design: dose 783 mg/kg, route intraperitoneal; settings: in vivo; method in brief: as §1
Mus musculus [22] = assay: Anticonvulsant activity in CF1 albino mouse assessed as inhibition of maximal electroshock-induced seizures at 30 mg/kg, ip after 4 hrs; type: functional, organism-based; design: dose 30 mg/kg; method in brief: as §2
Mus musculus [23] = assay: Teratogenic effect in SWV mouse assessed as live fetuses at 159 mg/kg, ip administered on morning of day 8 of gestation; type: toxicity, organism-based; design: dose 159 mg/kg, route intraperitoneal; settings: in vivo
Method in brief: (§4)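 Two-month-old nulligravid SWV females were mated overnight and checked for vaginal plugs the next morning; gestation onset was set at 10 p.m. the previous night. On gestation day 8.5, each dam received a single ip injection (0.55-2.7 mmol/kg range) or vehicle (25% aqueous Cremophor EL) at 10 μL/g body weight. Litters were scored for implants, resorptions, live and dead fetuses, and fetuses with neural tube defects.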

Mus musculus [24] = assay: Anticonvulsant activity in CF1 albino mouse assessed as inhibition of maximal electroshock-induced seizures at 300 mg/kg, ip after 4 hrs; type: functional, organism-based; design: dose 300 mg/kg; method in brief: as §2
Mus musculus [25] = assay: Neurotoxicity in CF1 albino mouse assessed as motor impairment at 300 mg/kg, ip after 4 hrs; type: toxicity, organism-based; design: dose 300 mg/kg, route intraperitoneal; settings: in vivo
Mus musculus [26] = assay: Teratogenic effect in SWV mouse assessed as resorptions at 783 mg/kg, ip administered on morning of day 8 of gestation; type: toxicity, organism-based; design: dose 783 mg/kg, route intraperitoneal; settings: in vivo; method in brief: as §1
Mus musculus [27] = assay: Anticonvulsant activity in CF1 albino mouse assessed as inhibition of subcutaneous pentylenetetrazole-induced seizures at 30 mg/kg, ip after 4 hrs; type: functional, organism-based; design: dose 30 mg/kg; method in brief: as §3
Mus musculus [28] = assay: Neurotoxicity in CF1 albino mouse assessed as motor impairment at 300 mg/kg, ip after 0.5 hrs; type: toxicity, organism-based; design: dose 300 mg/kg, route intraperitoneal; settings: in vivo
Mus musculus [29] = assay: Teratogenic effect in SWV mouse assessed as fetuses with neural tube deffects at 522 mg/kg, ip administered on morning of day 8 of gestation; type: toxicity, organism-based; design: dose 522 mg/kg, route intraperitoneal; settings: in vivo; method in brief: as §4
Mus musculus [30] = assay: Anticonvulsant activity in CF1 albino mouse assessed as inhibition of subcutaneous pentylenetetrazole-induced seizures at 300 mg/kg, ip after 0.5 hrs; type: functional, organism-based; design: dose 300 mg/kg; method in brief: as §3
Mus musculus [31] = assay: Anticonvulsant activity in CF1 albino mouse assessed as inhibition of maximal electroshock-induced seizures at 300 mg/kg, ip after 0.5 hrs; type: functional, organism-based; design: dose 300 mg/kg; method in brief: as §2
Mus musculus [32] = assay: Teratogenic effect in SWV mouse assessed as resorptions at 159 mg/kg, ip administered on morning of day 8 of gestation; type: toxicity, organism-based; design: dose 159 mg/kg, route intraperitoneal; settings: in vivo; method in brief: as §1

For `NS(=O)(=O)c1ccc(NC(=O)Cc2ccccc2)cc1`, the Activity (Mus musculus [1]) was 96.4%, the Activity (Mus musculus [2]) was “inactive” and the Activity (Mus musculus [3]) was “Non-toxic”. The Activity (Mus musculus [4]) was 34.5%, the Activity (Mus musculus [5]) was 3.6% and the Activity (Mus musculus [6]) was “inactive”. For the same compound, the Activity (Mus musculus [7]) was 1.8%, the Activity (Mus musculus [8]) was “inactive” and the Activity (Mus musculus [9]) was “inactive”. The Activity (Mus musculus [10]) was 63.7%, the Activity (Mus musculus [11]) was “Active” and the Activity (Mus musculus [12]) was “Non-toxic”. For the same compound, the Activity (Rattus norvegicus [13]) was “inactive”, the Activity (Mus musculus [14]) was “inactive” and the Activity (Rattus norvegicus [15]) was “Active”. The Activity (Rattus norvegicus [16]) was “inactive”, the Activity (Mus musculus [17]) was “Non-toxic” and the Activity (Mus musculus [18]) was “Active”. The Activity (Rattus norvegicus [19]) was “Active”, the Activity (Mus musculus [20]) was “Non-toxic” and the Activity (Mus musculus [21]) was 16.7%. The Activity (Mus musculus [22]) was “inactive”, the Activity (Mus musculus [23]) was 93.8% and the Activity (Mus musculus [24]) was “Active”. The Activity (Mus musculus [25]) was “Non-toxic”, the Activity (Mus musculus [26]) was 83.3% and the Activity (Mus musculus [27]) was “inactive”. The Activity (Mus musculus [28]) was “Non-toxic”, the Activity (Mus musculus [29]) was 3% and the Activity (Mus musculus [30]) was “inactive”. The Activity (Mus musculus [31]) was “Active” and the Activity (Mus musculus [32]) was 6.2%.
